Consider 33 compounds from ChEMBL document CHEMBL1156168, “Eastern extension of azoles as non-nucleoside inhibitors of HIV-1 reverse transcriptase; cyano group alternatives” (Bioorg Med Chem Lett, 2010).

For series [1], the system named is MT2. The series can be described thus: Cytotoxicity against human MT2 cells infected with HIV1 harboring reverse transcriptase Y181C mutation by MTT assay. Format: cell-based. On the technique in general: Tetrazolium dyes change colour on reduction, which living cells bring about.
For series [2], the system named is Human immunodeficiency virus 1. The series can be described thus: Antiviral activity against HIV1 reverse transcriptase Y181C mutant infected in human MT2 cells assessed as inhibition of viral replication by MTT assay. The note with it: Human immunodeficiency virus 1, MT2. Format: functional, organism-based. In short, it runs like this: (§1)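 HIV-1 (IIIB or RT-variant strain) infection of human MT-2 T-cells. Protection of the infected cells was read out by the MTT colorimetric method.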

Series [3] has as its system MT2. The series can be described thus: Cytotoxicity against human MT2 cells infected with HIV1 harboring reverse transcriptase K103N/Y181C mutation by MTT assay. It counts as cell-based.
Series [4] deals with Human immunodeficiency virus 1. The series can be described thus: Antiviral activity against HIV1 3B infected in human MT2 cells assessed as inhibition of virus replication by MTT assay. Format: functional, organism-based. The note with it: Human immunodeficiency virus 1, 3B. In short, it runs like this:
as §1

For series [5], the system named is MT2. In words: (§2) Cytotoxicity against human MT2 cells by MTT assay. Format: cell-based. The note with it: mt2.
Series [6] relates to Human immunodeficiency virus 1. The series can be described thus: Antiviral activity against HIV1 reverse transcriptase K103N/Y181C double mutant infected in human MT2 cells assessed as inhibition of viral replication by MTT assay. Format: functional, organism-based. The note with it: Human immunodeficiency virus 1, MT2. In short, it runs like this: as §1
A short description of series [7]: as §2. It counts as cell-based. The note with it: MT2 cells.

Take `Fc1cccc(F)c1Cc1cnc(Nc2ccc(Oc3ccncc3)c(Cl)c2)o1`: the CC50 (as a rule, the concentration at which the toxic effect on the cells reaches its halfway point) in the series with MT2 [1] came out at 17 µM; in the series on MT2 [3] it was 17 µM; with MT2 [5] it was 21 µM. Also, the EC50 (in general, the concentration at which the effect is half-maximal) in series [2] was 2.3 µM; in series [4] it was 0.12 µM; in series [6] it was 7.2 µM.
In the case of `Clc1cccc(Cl)c1Cc1nnc(Nc2ccc(COCc3ccsc3)cc2)o1`, the half-maximal cytotoxic concentration (CC50) in the series on MT2 [5] was greater than 100 µM.
For `Clc1cccc(Cl)c1Cc1nnc(Nc2ccc(COCc3cccnc3)cc2)o1`, the 50% effective concentration (EC50) in series [4] amounted to 4.6 µM. Moreover, the CC50 in the series on MT2 [5] stood at 81 µM.
In the case of `Fc1cccc(F)c1Cc1cnc(Nc2ccc(-c3ccncc3)c(Cl)c2)o1`, the CC50 in the series with MT2 [1] is 11 µM; in the series on MT2 [3] it was 9.1 µM; in the series with MT2 [5] it was 9.3 µM. Besides, the EC50 in series [2] stood at 3.8 µM; in series [4], 0.14 µM; in series [6], 5.6 µM.
Regarding `OCCc1ccc(Nc2ncc(Cc3c(F)cccc3F)o2)cc1`, the half-maximal effective concentration (EC50) in series [4] came to 2.7 µM. In addition, the CC50 in the series on MT2 [5] was 35 µM.
Consider `[O-][n+]1ccc(OCc2ccc(Nc3ncc(Cc4c(F)cccc4F)o3)cc2Cl)cc1`, for which the CC50 in the series on MT2 [1] was found to be 2.7 µM; with MT2 [3], 2.1 µM; in the series with MT2 [5], 1.7 µM. For the same compound, the EC50 in series [4] turned out to be 0.011 µM.
On to `Clc1cccc(Cl)c1Cc1nnc(Nc2ccc(COCc3ccco3)cc2)o1`, for which, in series [4], the 50% effective concentration (EC50) came out at 2.8 µM. In addition, in the series with MT2 [5], half-maximal cytotoxicity (CC50) was put at 12 µM.
Regarding `Fc1cccc(F)c1Cc1cnc(Nc2ccc(Oc3cccnc3)c(Cl)c2)o1`, the EC50 was 3.2 µM in series [2] and 4.5 µM in series [6].
As for `Fc1cccc(F)c1Cc1cnc(Nc2ccc(COCc3ccco3)cc2)o1`, the concentration for a half-maximal effect (EC50) in series [4] came to 1.6 µM. For the same compound, in the series on MT2 [5], the CC50 came to 31 µM.
In the case of `Cc1cc(C#N)cc(C)c1Oc1nc(Nc2ccc(C#N)cc2)nc(N)c1Br` [ETRAVIRINE], the cytotoxic concentration (CC50) with MT2 [1], with MT2 [3] and in the series with MT2 [5] was greater than 0.1 µM each time. The EC50 in series [2] was determined as 0.011 µM.
For `CSCc1ccc(Nc2ncc(Cc3c(F)cccc3F)o2)cc1`, the 50% effective concentration (EC50) in series [4] came out at 1.2 µM. The 50% cytotoxic concentration (CC50) in the series on MT2 [5] is greater than 100 µM.
On the same counts, the results for `Fc1cccc(F)c1Cc1cnc(Nc2ccc(COc3ccncc3)cc2)o1` are 0.4 µM and greater than 100 µM.
As for `O=c1ccn(CCOc2ccc(Nc3ncc(Cc4c(F)cccc4F)o3)cc2)c(=O)[nH]1`, the EC50 in series [4] is 25 µM. This compound had a CC50 with MT2 [5] of 73 µM.
In the case of `Fc1cccc(F)c1Cc1cnc(Nc2ccc(-c3cccnc3)c(Cl)c2)o1`, the 50% cytotoxic concentration (CC50) was 15 µM in the series on MT2 [1], 12.5 µM in the series with MT2 [3] and 8.9 µM in the series on MT2 [5]. Moreover, the EC50 in series [2] is 6 µM; in series [4] it was 0.073 µM.
As for `COCc1ccc(Nc2nnc(Cc3c(Cl)cccc3Cl)o2)cc1`, the EC50 in series [4] worked out at 4.3 µM. In the series on MT2 [5], this compound had a half-maximal cytotoxic concentration (CC50) of 100 µM.
With `Cc1cn([C@H]2C=C[C@@H](CO)O2)c(=O)[nH]c1=O` [STAVUDINE], the figures for the EC50 in series [2], in series [4] and in series [6] were 0.7 µM, 1.4 µM and 0.5 µM, respectively.
As to `Fc1cccc(F)c1Cc1cnc(Nc2ccc(CCOc3ccncc3)cc2)o1`, the EC50 in series [4] came out at 1.1 µM. In addition, the CC50 with MT2 [5] stood at 11 µM.
For the compound `Clc1cccc(Cl)c1Cc1nnc(Nc2ccc(COCc3ccncc3)cc2)o1`, the EC50 in series [4] was determined as 1.6 µM. The compound further had a 50% cytotoxic concentration (CC50) in the series on MT2 [5] of 81 µM.
On to `N#Cc1ccc(Nc2ncc(Cc3c(F)cccc3F)o2)cc1Cl`, for which the EC50 in series [4] amounted to 0.006 µM.
In the case of `Clc1cccc(Cl)c1Cc1nnc(Nc2ccc(COCc3ccccn3)cc2)o1`, in series [4], the EC50 was determined as 5 µM. In the series with MT2 [5], the CC50 was greater than 100 µM.
Consider `Clc1cccc(Cl)c1Cc1nnc(Nc2ccc(COCc3ccoc3)cc2)o1`, for which it took 21 µM to reach half-maximal cytotoxicity in the series on MT2 [5] (CC50).
With `Clc1cccc(Cl)c1Cc1nnc(Nc2ccc(COCc3ccccc3)cc2)o1`, half-maximal cytotoxicity in the series on MT2 [5] (CC50) was put at 84 µM.
As for `COCc1ccc(Nc2ncc(Cc3c(Cl)cccc3Cl)o2)cc1`, in series [4], the EC50 came out at 1.2 µM. It took 8.1 µM to reach half-maximal cytotoxicity with MT2 [5] (CC50).
For the compound `Fc1cccc(F)c1Cc1cnc(Nc2ccc(Oc3ccncc3)cc2)o1`, the cytotoxic concentration (CC50) in the series with MT2 [1] stood at 17 µM; in the series on MT2 [3], 17 µM; in the series with MT2 [5], 21 µM. Further, the results for the EC50 in series [2], in series [4] and in series [6] were 5 µM, 0.19 µM and 12 µM, respectively.
Take `COCc1ccc(Nc2ncc(Cc3c(F)cccc3F)o2)cc1`: the EC50 in series [4] came to 2.1 µM. In the series with MT2 [5], this compound registered a CC50 of 32 µM.
As for `OCc1ccc(Nc2ncc(Cc3c(F)cccc3F)o2)cc1Cl`, the EC50 in series [4] amounted to 0.26 µM. This compound displayed a cytotoxic concentration (CC50) with MT2 [5] of 90 µM.
As for `Fc1cccc(F)c1Cc1cnc(Nc2ccc(COc3ccncc3)c(Cl)c2)o1`, the EC50 in series [4] came out at 0.03 µM. This compound yielded a CC50 in the series on MT2 [5] of 3.8 µM.
For the compound `Fc1cccc(F)c1Cc1cnc(Nc2ccc(Oc3cccnc3)c(Br)c2)o1`, in series [4], the EC50 amounted to 0.034 µM. The compound also had a CC50 in the series on MT2 [5] of 7.5 µM.
The corresponding values for `O=c1ncccn1SCCc1ccc(Nc2ncc(Cc3c(F)cccc3F)o2)cc1` are 13 µM and greater than 100 µM.
On the same counts, the results for `OCc1ccc(Nc2ncc(Cc3c(F)cccc3F)o2)cc1` are 3.8 µM and greater than 100 µM.
`Fc1cccc(F)c1Cc1cnc(Nc2ccc(Oc3cccnc3)cc2)o1`: the EC50 in series [4] was 0.31 µM. The CC50 with MT2 [5] was 22 µM.
Consider `O=C1Nc2ccc(Cl)cc2[C@@](C#CC2CC2)(C(F)(F)F)O1` [EFAVIRENZ], for which the CC50 in the series on MT2 [1], in the series with MT2 [3] and in the series with MT2 [5] was greater than 0.1 µM throughout.
As to `Cc1ccnc2c1NC(=O)c1cccnc1N2C1CC1` [NEVIRAPINE], the CC50 in series [7] was greater than 100 µM.
